Data published in ChEMBL document CHEMBL4689842, “EUbOPEN Chemogenomics Library wave 1” (2021).
Where “and” joins values, the source holds several entries; their conditions need not be identical. Identical values can stand only once.

Tests used:
Assay type in all cases: toxicity, cell-based
Fibroblast [1] = test: Multiplex assay against human fibroblast; details: 10 µM, compound concentration 10 uM
Procedure, shortened: (§1)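 Live cells carried four stains from seeding: Hoechst33342, BioTracker Green Microtubule Cytoskeleton Dye, MitoTracker Red and Annexin V Alexa Fluor 680. They were imaged on a CQ1 microscope at 37°C and 5% CO2 after compound addition. Using CellPathfinder machine-learning gating, cells were split into Hoechst high-intensity objects or normal cells, normal cells into healthy, pyknosed or fragmented nuclei, and pyknosed cells into mitotic or apoptotic; tubulin, mitochondrial-mass and membrane-permeability phenotypes are per cents of healthy-nucleus cells.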

U2OS [2] = test: Multiplex assay against U2OS; details: human, 10 µM, compound concentration 10 uM; procedure, shortened: as §1
HEK-293T [3] = test: Incucyte cell viability with HEK293T; details: human, 10 µM, compound concentration 10 uM; further: filed as whole numbers so only -1 and 0 and 1 occur
HEK-293T [4] = test: Multiplex assay against HEK293T; details: human, 10 µM, compound concentration 10 uM; procedure, shortened: as §1;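 on Population Tubulin-Different-Phenotype (%): share of the cells with healthy nuclei that show this phenotype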
U2OS [5] = test: Incucyte cell viability with U2OS; details: human, 10 µM, compound concentration 10 uM; further: filed as whole numbers so only -1 and 0 and 1 occur
Fibroblast [6] = test: Incucyte cell viability with human fibroblast; details: 10 µM, compound concentration 10 uM; further: filed as whole numbers so only -1 and 0 and 1 occur
[7] = 0 h, replicate number 1, timepoint 0 hours
[8] = 12 h, replicate number 1, timepoint 12 hours
[9] = 18 h, replicate number 1, timepoint 18 hours
[10] = 24 h, replicate number 1, timepoint 24 hours
[11] = 6 h, replicate number 1, timepoint 6 hours

## Cn1cncc1[C@@](O)(COc1ccc(C#N)cc1-c1ccc(OC(F)(F)F)cc1)c1ccc(C#N)cc1 [A-108]
Fibroblast [1]; 12 h, replicate 1
  Population Apoptotic (%): 53% and 83%
  Population Fragmented Nuclei (%): 39% and 19%
  Population Healthy Nuclei (%): 44% and 66%
  Population Hoechst High Intensity Objects (%): 15% and 12%
  Population Membrane Permeable-Phenotype (%): 23% and 8%
  Population Mitochondria Different-Phenotype (%): 20% and 7%
  Population Mitotic Cells (%): 46% and 16%
  Population Normal (%): 84% and 87%
  Population Pyknosed Nuclei (%): 15% and 14%
  Total Cell Count: 192 and 337
Fibroblast [1]; 12 h, replicate 2
  Population Apoptotic (%): 42% and 57%
  Population Fragmented Nuclei (%): 52% and 61%
  Population Healthy Nuclei (%): 34% and 26%
  Population Hoechst High Intensity Objects (%): 32%
  Population Membrane Permeable-Phenotype (%): 0% and 5%
  Population Mitotic Cells (%): 57% and 42%
  Population Normal (%): 67%
  Population Pyknosed Nuclei (%): 12% and 11%
  Population Tubulin-Different-Phenotype (%): 26% and 52%
  Total Cell Count: 82 and 94
Fibroblast [1]; 24 h, replicate 1
  Population Apoptotic (%): 54% and 58%
  Population Fragmented Nuclei (%): 40% and 16%
  Population Healthy Nuclei (%): 47% and 69%
  Population Hoechst High Intensity Objects (%): 11% and 16%
  Population Membrane Permeable-Phenotype (%): 3% and 7%
  Population Mitotic Cells (%): 45% and 41%
  Population Normal (%): 88% and 83%
  Population Pyknosed Nuclei (%): 14%
  Total Cell Count: 216 and 318
Fibroblast [1]; 24 h, replicate 2
  Population Apoptotic (%): 50% and 62%
  Population Fragmented Nuclei (%): 50%
  Population Healthy Nuclei (%): 43% and 37%
  Population Hoechst High Intensity Objects (%): 29% and 21%
  Population Membrane Permeable-Phenotype (%): 14% and 16%
  Population Mitochondria Different-Phenotype (%): 66% and 28%
  Population Mitotic Cells (%): 50% and 37%
  Population Normal (%): 70% and 78%
  Population Pyknosed Nuclei (%): 6% and 11%
  Population Tubulin-Different-Phenotype (%): 37% and 52%
  Total Cell Count: 88 and 85
U2OS [2]; 12 h, replicate 1
  Population Apoptotic (%): 38% and 53%
  Population Healthy Nuclei (%): 70% and 84%
  Population Hoechst High Intensity Objects (%): 3%
  Population Membrane Permeable-Phenotype (%): 31% and 17%
  Population Mitochondria Different-Phenotype (%): 42% and 25%
  Population Mitotic Cells (%): 61% and 46%
  Population Normal (%): 96%
  Population Pyknosed Nuclei (%): 17% and 11%
  Total Cell Count: 188 and 136
U2OS [2]; 12 h, replicate 2
  Population Apoptotic (%): 43% and 50%
  Population Healthy Nuclei (%): 60% and 90%
  Population Hoechst High Intensity Objects (%): 19% and 8%
  Population Mitochondria Different-Phenotype (%): 63% and 21%
  Population Mitotic Cells (%): 56% and 50%
  Population Normal (%): 80% and 91%
  Total Cell Count: 101 and 164
U2OS [2]; 24 h, replicate 1
  Population Fragmented Nuclei (%): 8% and 3%
  Population Healthy Nuclei (%): 74% and 86%
  Population Hoechst High Intensity Objects (%): 2% and 4%
  Population Membrane Permeable-Phenotype (%): 29% and 11%
  Population Mitochondria Different-Phenotype (%): 37% and 20%
  Population Mitotic Cells (%): 28% and 77%
  Population Normal (%): 97% and 95%
  Population Pyknosed Nuclei (%): 17% and 10%
  Total Cell Count: 190 and 184
U2OS [2]; 24 h, replicate 2
  Population Apoptotic (%): 80% and 45%
  Population Fragmented Nuclei (%): 18%
  Population Healthy Nuclei (%): 55% and 85%
  Population Hoechst High Intensity Objects (%): 7%
  Population Mitochondria Different-Phenotype (%): 75% and 28%
  Population Mitotic Cells (%): 19% and 54%
  Population Normal (%): 92%
  Population Tubulin-Different-Phenotype (%): 73% and 25%
  Total Cell Count: 88 and 199
HEK-293T [3]; [7]
  Growth Rate: 1
HEK-293T [3]; 6 h, replicate number 2, timepoint 6 hours
  Growth Rate: 0
HEK-293T [3]; [8]
  Growth Rate: 1
HEK-293T [3]; 12 h, replicate number 2, timepoint 12 hours
  Growth Rate: 0
HEK-293T [3]; [9]
  Growth Rate: 0
HEK-293T [3]; [10]
  Growth Rate: 0
HEK-293T [4]; 12 h, replicate 1
  Population Apoptotic (%): 23% and 20%
  Population Fragmented Nuclei (%): 11% and 16%
  Population Healthy Nuclei (%): 51% and 64%
  Population Hoechst High Intensity Objects (%): 11% and 14%
  Population Mitochondria Different-Phenotype (%): 8% and 4%
  Population Mitotic Cells (%): 76% and 79%
  Population Normal (%): 88% and 85%
  Population Pyknosed Nuclei (%): 36% and 18%
  Total Cell Count: 827 and 582
HEK-293T [4]; 12 h, replicate 2
  Population Apoptotic (%): 12% and 14%
  Population Fragmented Nuclei (%): 3% and 9%
  Population Healthy Nuclei (%): 77% and 85%
  Population Hoechst High Intensity Objects (%): 4% and 2%
  Population Mitochondria Different-Phenotype (%): 19% and 7%
  Population Mitotic Cells (%): 87% and 85%
  Population Normal (%): 95% and 97%
  Total Cell Count: 1209 and 1952
HEK-293T [4]; 24 h, replicate 1
  Population Apoptotic (%): 25% and 12%
  Population Fragmented Nuclei (%): 10% and 12%
  Population Healthy Nuclei (%): 60% and 78%
  Population Hoechst High Intensity Objects (%): 10%
  Population Mitochondria Different-Phenotype (%): 4%
  Population Mitotic Cells (%): 75% and 87%
  Population Normal (%): 89%
  Total Cell Count: 759 and 650
HEK-293T [4]; 24 h, replicate 2
  Population Apoptotic (%): 8% and 5%
  Population Healthy Nuclei (%): 73% and 71%
  Population Hoechst High Intensity Objects (%): 4% and 3%
  Population Mitochondria Different-Phenotype (%): 9% and 2%
  Population Mitotic Cells (%): 91% and 95%
  Population Normal (%): 95% and 96%
  Population Tubulin-Different-Phenotype (%): 97%
  Total Cell Count: 1251 and 3226
U2OS [5]; [7]
  Growth Rate: 0
U2OS [5]; [11]
  Growth Rate: 0
U2OS [5]; [8]
  Growth Rate: 1
U2OS [5]; [9]
  Growth Rate: 0
U2OS [5]; [10]
  Growth Rate: 0
Fibroblast [6]; [7]
  Growth Rate: 1
Fibroblast [6]; [11]
  Growth Rate: 0
Fibroblast [6]; [8]
  Growth Rate: 0
Fibroblast [6]; [9]
  Growth Rate: 0
Fibroblast [6]; [10]
  Growth Rate: 0
